{"data": "Measurements of several laboratories", "organism": "Staphylococcus epidermidis", "read-out": "microbial growth", "note": "Protocols differ between the studies behind these lines."}
{"Compound": "NC[C@H]1O[C@H](O[C@H]2[C@H](O)[C@@H](O[C@H]3O[C@H](CO)[C@@H](O)[C@H](N)[C@H]3O)[C@H](N)C[C@@H]2N)[C@H](N)C[C@@H]1O", "assay": "broth dilution", "system": "12228", "MIC": "0.78 µM"}
{"Compound": "NCCCC[C@H](N)C(=O)Nc1ccc(-n2nc(C(F)(F)F)cc2-c2ccc3c(ccc4ccccc43)c2)cc1", "assay": "broth dilution", "system": "ATCC35984", "conditions": "24 h", "MIC": "4 µg/mL"}
{"Compound": "CC(C)Oc1c(-n2cc(-c3ccc(NC(=O)C(CC(N)=O)NC(=O)c4ccc(NC(=O)c5ccc(C#N)cc5)cc4)cc3)nn2)ccc(C(=O)Nc2ccc(C(=O)O)cc2)c1O (centres unmarked)", "system": "DSM28765", "MIC": "0.125 µg/mL"}
{"Compound": "O=C(O)CN1C(=O)/C(=C/c2c3ccccc3c(-c3ccc(N(c4ccccc4)c4ccccc4)cc3)c3ccccc23)SC1=S", "assay": "broth dilution", "system": "ATCC12228", "MIC": "> 1000 µg/mL"}
{"Compound": "NCCCC[C@H](N)C(=O)Nc1ccc(-n2nc(C(F)(F)F)cc2-c2ccc3c(c2)Nc2ccccc2S3)cc1", "assay": "broth dilution", "system": "ATCC35984", "conditions": "24 h", "MIC": "4 µg/mL"}
{"Compound": "O=C(Nc1ncc([N+](=O)[O-])s1)C1CCCCC1", "assay": "broth dilution", "MIC": "31.3 µM"}
{"Compound": "CC(C)Oc1c(NC(=O)c2ccc(NC(=O)c3ccc(NC(=O)[C@H](CC(N)=O)NC(=O)c4ccc(NC(=O)c5ccc(C#N)s5)cc4)cc3)c(OC(C)C)c2O)ccc(C(=O)O)c1O", "system": "DSM28765", "MIC": "≤ 0.03 µg/mL"}
{"Compound": "CN[C@H](CC(C)C)C(=O)N[C@H]1C(=O)N[C@@H](CC(N)=O)C(=O)N[C@H]2C(=O)N[C@H]3C(=O)N[C@H](C(=O)N[C@H](C(=O)O)c4cc(O)cc(O)c4-c4cc3ccc4O)[C@H](O)c3ccc(c(Cl)c3)Oc3cc2cc(c3O[C@@H]2O[C@H](CO)[C@@H](O)[C@H](O)[C@H]2O[C@H]2C[C@](C)(N)[C@H](O)[C@H](C)O2)Oc2ccc(cc2Cl)[C@H]1O", "assay": "broth dilution", "system": "ATCC12228", "MIC": "0.98 µg/mL"}
{"Compound": "CC(C)Oc1c(NC(=O)c2ccc(NC(=O)[C@H](CC(N)=O)NC(=O)c3ccc(NC(=O)c4ccc(C#N)s4)cc3)cc2)ccc(C(=O)Nc2ccc(C(=O)O)cc2)c1O", "system": "DSM28765", "MIC": "0.5 µg/mL"}
{"Compound": "CC[C@H]1OC(=O)[C@H](C)[C@@H](O[C@H]2C[C@@](C)(OC)[C@@H](O)[C@H](C)O2)[C@H](C)[C@@H](O[C@@H]2O[C@H](C)C[C@H](N(C)C)[C@H]2O)[C@](C)(O)C[C@@H](C)C(=O)[C@H](C)[C@@H](O)[C@]1(C)O", "assay": "broth dilution", "system": "12228", "MIC": "0.78 µM"}
{"Compound": "O=C(O)CN1C(=O)/C(=C/c2c3ccccc3c(-c3ccc(N(c4ccccc4)c4ccccc4)cc3)c3ccccc23)NC1=S", "assay": "broth dilution", "system": "ATCC12228", "MIC": "> 1000 µg/mL"}
